Test results published in ChEMBL document CHEMBL4364270, “Structure-activity relationship studies on Bax activator SMBA1 for the treatment of ER-positive and triple-negative breast cancer” (Eur J Med Chem, 2019).
Calls of active or inactive are those of the source. No cut-off for these calls is given here.

Assays:
[1] = tested on: MCF7; assay: Antiproliferative activity against ER-positive human MCF7 cells assessed as reduction in cell growth incubated for 48 hrs by MTT assay; type: functional, cell-based; conditions: MCF7, 48 h
Summary of the method: (§1)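 MTT viability: MCF-7 and MDA-MB-231 seeded 1×10^4 cells/well, exposed to DMSO or 0.01-100 μM for 48 h; MTT (5 mg/mL in PBS) added 4 h, formazan dissolved in DMSO, OD 550 nm; quadruplicate wells; IC50 fitted for compounds giving >50% inhibition at 10 µM; at least three independent experiments.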

[2] = tested on: MCF7; assay: Induction of apoptosis in ER-positive human MCF7 cells assessed as appearance of concentrated dense granules at 5 to 10 uM incubated for 24 hrs by Hoechst 33342 staining based fluorescence microscopy; type: functional, cell-based
Summary of the method: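 Cells on coverslips (2.5×10^5/well) treated with DMSO or 5 and 10 μM for 24 h, washed in binding buffer, stained 15 min with FITC-annexin V, ethidium homodimer III and Hoechst 33342, mounted and imaged by fluorescence microscopy (DAPI filter) from center and peripheral regions.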

[3] = tested on: MDA-MB-231; assay: Induction of apoptosis in triple-negative human MDA-MB-231 cells assessed as downregulation of cyclin D1 level incubated for 48 hrs by Western blot analysis; type: functional, cell-based
Summary of the method: (§2)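 Western blot: cells harvested after treatment, lysates quantified by Bradford (BSA standard), 30 µg protein resolved by SDS-PAGE, transferred to PVDF, blocked in 5% nonfat milk, probed overnight with anti-PARP-1, anti-cleaved PARP-1 or anti-cyclin D1 (1:1,000) and β-actin loading control; ECL visualization.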

[4] = Toxicity in mouse xenografted with triple-negative human MDA-MB-231 cells assessed as slight reduction in body weight at 2.5 mg/kg, ip administered once daily for 7 days; type: organism-based; conditions: in vivo, 168 h
Summary of the method: (§3)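 Female nude mice (6 weeks) given 2.5×10^6 MDA-MB-231 cells in PBS into third mammary fat pad, randomized into four groups; at 200 mm³ tumor volume dosed i.p. daily for 7 days in 50% DMSO/50% PEG vehicle; tumor volume (0.5×L×W²) and body weight measured daily; one-way ANOVA.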

[5] = tested on: T47D; assay: Antiproliferative activity against ER-positive human T47D cells assessed as reduction in cell growth incubated for 72 hrs by MTT assay; type: functional, cell-based
Summary of the method: (§4)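 MTT viability after 72 h exposure at indicated concentrations; cells seeded at 1×10^3 cells/well (T47D, MDA-MB-468, MCF-10A, MCF-7/ADR) in 96-well plates; quadruplicate wells, independently repeated three times; IC50 as mean ± SE of at least three experiments.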

[6] = tested on: MDA-MB-231; assay: Antiproliferative activity against triple negative human MDA-MB-231 cells assessed as reduction in cell growth incubated for 48 hrs by MTT assay; type: functional, cell-based; conditions: MDA-MB-231, 48 h; summary of the method: as §1
[7] = tested on: MCF7; assay: Induction of apoptosis in ER-positive human MCF7 cells assessed as upregulation of caspase3 cleavage incubated for 48 hrs by Western blot analysis; type: functional, cell-based
[8] = tested on: MCF7; assay: Potency index, ratio of SMBA1 IC50 to compound IC50 for antiproliferative activity against ER-positive human MCF7 cells assessed as reduction in cell growth incubated for 48 hrs by MTT assay; type: functional
[9] = tested on: MCF7; assay: Induction of apoptosis in ER-positive human MCF7 cells assessed as upregulation of PARP1 cleavage incubated for 48 hrs by Western blot analysis; type: functional, cell-based; summary of the method: as §2
[10] = tested on: MDA-MB-231; assay: Antitumor activity against triple-negative human MDA-MB-231 cells xenografted in mouse assessed as reduction in tumor growth at 2.5 mg/kg, ip administered once daily for 7 days; type: functional; conditions: MDA-MB-231, ip, 168 h, read-out: GI; summary of the method: as §3
[11] = target: Apoptosis regulator BAX (Homo sapiens) (UniProt Q07812); assay: Activation of Bax in ER-positive human MCF7 cells assessed as reduction in Bax phosphorylation at Ser184 at 5 uM incubated upto 48 hrs by Western blotting analysis; type: cell-based; conditions: TDE = time-dependent effect
Apoptosis regulator BAX (Homo sapiens), sequence (Q07812 whole entry, canonical isoform): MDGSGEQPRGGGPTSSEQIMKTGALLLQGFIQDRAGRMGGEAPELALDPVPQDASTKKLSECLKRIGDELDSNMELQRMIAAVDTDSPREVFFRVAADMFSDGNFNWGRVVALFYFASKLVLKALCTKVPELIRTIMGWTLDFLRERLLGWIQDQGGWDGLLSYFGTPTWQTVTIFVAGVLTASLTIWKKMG
Summary of the method: (§5)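 Western blot of MCF-7 (and MDA-MB-231 for cytosolic fractions) cells exposed to 5 μM over 0-48 h; 30 µg protein per lane on SDS-PAGE, PVDF transfer, 5% milk block, overnight primary antibodies (total Bax, p-Bax, active Bax 6A7, cytochrome C), ECL detection; cytosolic fraction used for cytochrome c and Bax.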

[12] = target: Apoptosis regulator BAX (Homo sapiens) (UniProt Q07812); assay: Activation of Bax in ER-positive human MCF7 cells assessed as increase in active Bax 6A7 isoform protein level at 5 uM incubated upto 48 hrs by Western blot analysis; type: cell-based; summary of the method: as §5
[13] = tested on: MDA-MB-231; assay: Inhibition of colony formation in triple negative human MDA-MB-231 cells at 1 uM supplemented with fresh medium containing compound every 72 hrs for 2 weeks by crystal violet staining based assay; type: functional, cell-based
Summary of the method: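 Clonogenic assay: 800 cells per well seeded, treated after 24 h with 1 μM or DMSO vehicle, medium with compound renewed every 72 h for 2 weeks; PBS wash, 0.01% crystal violet 10 min, whole-well density digitally quantified; triplicate, one-way ANOVA, SD error bars.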

[14] = tested on: MDA-MB-231; assay: Induction of apoptosis in triple-negative human MDA-MB-231 cells assessed as upregulation of PARP1 cleavage incubated for 48 hrs by Western blot analysis; type: functional, cell-based; summary of the method: as §2
[15] = tested on: MDA-MB-231; assay: Potency index, ratio of IC50 of (E/Z)-2-(2-((2-nitro-9H-fluoren 9-ylidene)methyl)phenoxy)ethan-1-amine to IC50 of compound for antiproliferative activity against triple negative human MDA-MB-231 cells assessed as reduction in cell growth incubated for 48 hrs by MTT assay; type: functional
[16] = tested on: MDA-MB-231; assay: Antiproliferative activity against triple negative human MDA-MB-231 cells assessed as reduction in cell growth at 1 uM incubated for 48 hrs by MTT assay relative to control; type: functional; conditions: MDA-MB-231, 48 h; summary of the method: as §1
[17] = tested on: MCF7; assay: Antiproliferative activity against ER-positive human MCF7 cells assessed as reduction in cell viability at 10 uM incubated for 48 hrs by MTT assay relative to control; type: functional; conditions: MCF7, 48 h; summary of the method: as §1
[18] = tested on: MDA-MB-231; assay: Potency index, ratio of SMBA1 IC50 to compound IC50 for antiproliferative activity against triple negative human MDA-MB-231 cells assessed as reduction in cell growth incubated for 48 hrs by MTT assay; type: functional
[19] = tested on: MCF7; assay: Induction of apoptosis in ER-positive human MCF7 cells assessed as increase in total Bax protein level at 5 uM incubated upto 48 hrs by Western blot analysis; type: functional, cell-based; summary of the method: as §5
[20] = tested on: MDA-MB-468; assay: Antiproliferative activity against triple negative human MDA-MB-468 cells assessed as reduction in cell growth at 1 uM incubated for 72 hrs by MTT assay relative to control; type: functional; conditions: MDA-MB-468, 72 h; summary of the method: as §4
[21] = tested on: MCF7; assay: Induction of apoptosis in ER-positive human MCF7 cells assessed as decrease in cytosolic Bax level at 5 uM incubated for 48 hrs by Western blot analysis; type: functional, cell-based; summary of the method: as §5
[22] = target: Apoptosis regulator BAX (Homo sapiens) (UniProt Q07812); assay: Activation of Bax in triple-negative human MDA-MB-231 cells assessed as increase in cytosolic cytochrome C level at 5 uM incubated for 48 hrs by Western blot analysis; type: cell-based; summary of the method: as §5
[23] = tested on: T47D; assay: Antiproliferative activity against ER-positive human T47D cells assessed as reduction in cell growth at 1 uM incubated for 72 hrs by MTT assay relative to control; type: functional; summary of the method: as §4
[24] = tested on: MCF7; assay: Antiproliferative activity against adriamycin-resistant human MCF7 cells assessed as reduction in cell growth incubated for 72 hrs by MTT assay; type: functional, cell-based; summary of the method: as §4
[25] = tested on: MDA-MB-231; assay: Induction of apoptosis in triple negative human MDA-MB-231 cells assessed as upregulation of caspase3 cleavage incubated for 48 hrs by Western blot analysis; type: functional, cell-based

IC50 [1]: 60 nM | IC50 [5]: 1200 nM | IC50 [6]: 70 nM | inhibition [11]: Tde | Activity [12]: Active | Activity [22]: Active
Structure (SMILES): NCCOc1ncccc1C=C1c2ccccc2-c2ccc([N+](=O)[O-])cc21
Activity [2]: Active | Activity [3]: Dose-dependent effect | Activity [4]: Toxic | Activity [7]: Dose-dependent effect | Ratio IC50 [8]: 80 - 130 | Activity [9]: Dose-dependent effect | inhibition in vivo at 2.5 mg/kg [10]: 55% | inhibition [13]: Active | Activity [14]: Dose-dependent effect | Ratio IC50 [15]: 40 - 60 | inhibition at 1 µM [16]: > 50% | inhibition at 10 µM [17]: > 50% | Ratio IC50 [18]: 80 - 130 | Activity [19]: Active | inhibition at 1 µM [20]: > 50% | Activity [21]: Active | inhibition at 1 µM [23]: > 50% | inhibition [24]: Dose-dependent effect | Activity [25]: Dose-dependent effect
